Source: PMC5414581 (Neuropharmacology, 2017)
Where a chain is given by its changes, count along the chain named. “Also recorded” adds a separate entry of the source. Where a SMILES comes first, the peptide text is derived from it. Where no end group is shown, it is not given here. Me2 = N,N-dimethyl-lysine

How the values were obtained:
[1] = biological target: T1, human NPS receptor, 107I variant (human) (UniProt Q6W5P4)
T1 sequence: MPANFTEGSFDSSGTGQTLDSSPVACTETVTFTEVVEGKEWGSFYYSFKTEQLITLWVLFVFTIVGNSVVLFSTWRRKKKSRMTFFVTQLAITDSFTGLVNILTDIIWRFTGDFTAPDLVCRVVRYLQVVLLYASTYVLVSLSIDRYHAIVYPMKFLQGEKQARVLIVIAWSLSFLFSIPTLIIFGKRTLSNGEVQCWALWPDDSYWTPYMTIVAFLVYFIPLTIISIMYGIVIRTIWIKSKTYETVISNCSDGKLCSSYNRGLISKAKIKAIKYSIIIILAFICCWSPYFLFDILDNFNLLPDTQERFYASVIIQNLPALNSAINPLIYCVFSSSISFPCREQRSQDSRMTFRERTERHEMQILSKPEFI

mNPSR [2] = biological target: T2, mNPSR (Mus musculus, UniProt Q8BZP8); assay: cAMP accumulation assay; format: cell-based
T2 sequence (Q8BZP8 1-371): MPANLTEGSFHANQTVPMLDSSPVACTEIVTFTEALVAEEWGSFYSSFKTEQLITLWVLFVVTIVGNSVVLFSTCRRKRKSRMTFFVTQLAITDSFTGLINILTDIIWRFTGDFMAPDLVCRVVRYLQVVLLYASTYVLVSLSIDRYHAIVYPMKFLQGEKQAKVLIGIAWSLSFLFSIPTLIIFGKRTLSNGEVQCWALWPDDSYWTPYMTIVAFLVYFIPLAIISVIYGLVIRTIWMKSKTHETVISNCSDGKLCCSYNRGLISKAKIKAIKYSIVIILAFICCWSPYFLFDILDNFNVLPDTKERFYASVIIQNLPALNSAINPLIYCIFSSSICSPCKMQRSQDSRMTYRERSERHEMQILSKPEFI
Summary of the method: (§1)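 Cells were harvested with versene and suspended in HBSS, 5 mM HEPES, 0.5 mM IBMX, 0.1% BSA, pH 7.4: hNPSR-107N at 8,000/well, hNPSR-107I at 4,000/well, mNPSR at 20,000/well. Agonist was incubated at room temperature for 30 min (human lines) or 1 h (mNPSR). LANCE Ultra TR-FRET detection ran 1 h in the dark. RFU was interpolated to fmol cAMP from a standard curve, and a three-parameter fit gave EC50.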

hNPSR-107I [3] = biological target: T3, hNPSR-107I (Homo sapiens, UniProt Q6W5P4, N107I); assay: cAMP accumulation assay; format: cell-based
T3 sequence (Q6W5P4 1-371 N107I): T1 sequence
Summary of the method: as §1

hNPSR-107I [4] = biological target: T3, hNPSR-107I; assay: Ca+2 mobilization assay, CHO-Gα16 hNPSR-107I cells; format: cell-based
Summary of the method: (§2)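 FLIPR Calcium 5 dye diluted 1:40 in HBSS, 20 mM HEPES, 2.5 mM probenecid, pH 7.4, loaded 45 min at 37 °C. Cells were plated overnight without selection antibiotics: CHO-Gα16 hNPSR-107I/N at 25,000/well and HEK 293T mNPSR at 35,000/well. Cells were pretreated 15 min at 1% DMSO. Test compound or NPS was added during a 60 s read (ex 485/em 525). Peak RFU was fit to a three-parameter logistic curve to give EC50. Bias was taken as Log(max/EC50), calcium versus cAMP, relative to NPS.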

mNPSR [5] = biological target: T2, mNPSR; assay: Ca+2 mobilization assay, HEK 293T mNPSR cells; format: cell-based
Summary of the method: as §2

hNPSR-107N [6] = biological target: T4, hNPSR-107N (Homo sapiens, UniProt Q6W5P4); assay: cAMP accumulation assay; format: cell-based
T4 sequence (Q6W5P4 1-371): T1 sequence with I107N
Summary of the method: as §1

mice [7] = assay: Locomotor stimulation; format: in vivo, mouse; conditions: RTI-118 50 mg/kg i.p.; compound 4 10 nmole ICV
Summary of the method: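 Mice were habituated 1 h in a 40 × 40 cm infrared-beam open field in a novel room, during the light phase. Test compound in aCSF/0.1% BSA was given ICV into the lateral ventricle under brief isoflurane. Recording began after ≥5 min recovery. The antagonist was given 50 mg/kg i.p. in saline as pretreatment. Misplaced injections were excluded post-mortem. n = 7–11 per group; one-way ANOVA with Dunnett's test.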

mice [8] = assay: Marble Burying; format: in vivo, mouse
mice [9] = assay: Light-Dark Box; format: in vivo, mouse; conditions: 1 nmole ICV, 5–10 minutes before test
hNPSR-107I [10] = biological target: T3, hNPSR-107I; conditions: ref Bernier et al., 2006; cited from earlier work
hNPSR-107N [11] = biological target: T4, hNPSR-107N; assay: Ca+2 mobilization assay, CHO-Gα16 hNPSR-107N cells; format: cell-based; conditions: hNPSR 107N cell line
Summary of the method: as §2

mice [12] = assay: Passive Avoidance; format: in vivo, mouse; conditions: ICV 20 minutes after training, tested 48 hours after training; compound 4 0.01-10 nmole, NPS 1 nmole; vs aCSF
[13] = biological target: T5, human NPS receptor, 107N variant (human) (UniProt Q6W5P4)
T5 sequence: T1 sequence with I107N

[14] = biological target: T6, mouse NPS receptor (mouse) (UniProt Q8BZP8)
T6 sequence: T2 sequence (Q8BZP8 1-371)

[15] = mNPSR cell line, fraction of maximal window for response
[16] = hNPSR 107I cell line, fraction of maximal window for response

Molecule: 7. SerPheAOCAsn-NH2 (peptide)
- EC50 of calcium mobilization, CHO-Gα16 hNPSR-107I cells [1]: 436 nM

Molecule: NCCCC[C@H](NC(=O)[C@H](Cc1ccccc1)NC(=O)[C@@H](N)CO)C(=O)N[C@@H](CC(N)=O)C(N)=O [compound 4, SerPheLysAsn-NH2] (H-SFKN-NH2)
- EC50 (mNPSR [2]): 911 ± 86 nM
- EC50 (hNPSR-107I [3]): 117 ± 22 nM
- EC50 (hNPSR-107I [4]): 3.02 ± 0.74 nM
- EC50 (mNPSR [5]): 100 ± 5.3 nM

Molecule: SFRNGV-NH2 [compound 1, SerPheArgAsnGlyVal-NH2]
- EC50 (mNPSR [2]): 13.4 ± 4.8 nM
- EC50 (hNPSR-107I [3]): 1.95 ± 0.28 nM
- cAMP Accumulation EC50 (hNPSR-107I [3]; hNPSR 107I cell line): comparable potency to NPS
- EC50 (hNPSR-107N [6]): 427 nM
- EC50 (mNPSR [5]): 2.03 ± 0.3 nM

Molecule: O=C(NCCN1CCCCC1)N1CCN2C(=O)OC(c3ccccc3)(c3ccccc3)C2C1 (stereo not shown) [RTI-118]
- block of compound 4 induced locomotor effects by pretreatment (mice [7]): induced locomotor effects can be blocked; also recorded: this effect is blocked by pretreatment
- block of compound 4 effect on marble burying by pretreatment (mice [8]; RTI-118 20 mg/kg fifteen minutes before compound 4 0.5 nmole): effects of 4 can be blocked; also recorded: blocked by the pretreatment with RTI-118

Molecule: SFRNGVGTGMKKTSFQRAKS [NPS, Neuropeptide S]
- cAMP Accumulation Max (mNPSR [2]; [15]): 0.82
- cAMP Accumulation Max (hNPSR-107I [3]; [16]): 1
- number of marbles buried (mice [8]; 1 nmole ICV, twenty minutes before test, vs aCSF (Figure 5A)): NPS and 4 produce similar effects; also recorded: significantly decreased the number of marbles buried
- BIAS (Bias Toward Calcium) (hNPSR-107I [4]; hNPSR 107I cell line, calcium versus cAMP pathway): 1.00
- Calcium Mobilization Max (hNPSR-107I [4]; [16]): 0.96
- number of entries into the light-side (mice [9]): Neither NPS nor 4 significantly increased the number of entries into the light-side; also recorded: significantly more entries than compound 4 treated animals
- time spent on the light side (mice [9]; vs aCSF): significantly increased the time spent on the light-side; also recorded: spent significantly more time on the light-side than the compound 4 treated animals
- selectivity for the hNPSR-107I over the hNPSR-107N (calcium mobilization EC50) (hNPSR-107I [10]): 5 fold
- cAMP Accumulation Max (hNPSR-107N [6]; hNPSR 107N cell line, fraction of maximal window for response): 0.97
- BIAS (Bias Toward Calcium) (hNPSR-107N [11]; calcium versus cAMP pathway): 1.00
- Calcium Mobilization Max (hNPSR-107N [11]; fraction of maximal window for response): 0.97
- BIAS (Bias Toward Calcium) (mNPSR [5]; mNPSR cell line, calcium versus cAMP pathway): 1.00
- Calcium Mobilization Max (mNPSR [5]; [15]): 1
- latency to enter the dark compartment (mice [12]): appear to have the same maximal effects; also recorded: significantly increased the latency time

Molecule: SFRN-NH2 [3. SerPheArgAsn-NH2]
- EC50 of cAMP accumulation, HEK 293T hNPSR-107N cells [13]: > 10000 nM
- EC50 of calcium mobilization, CHO-Gα16 hNPSR-107N cells [13]: 998 nM
- EC50 of cAMP accumulation, HEK 293T hNPSR-107I cells [1]: 129 nM
- EC50 of calcium mobilization, CHO-Gα16 hNPSR-107I cells [1]: 2.43 nM
- EC50 of cAMP accumulation, HEK 293T mNPSR cells [14]: 800 nM
- EC50 of calcium mobilization, HEK 293T mNPSR cells [14]: 66.6 nM

Molecule: SFK(trifluoroacetyl)N-NH2 [6. SerPheLysCOCF3Asn-NH2]
- EC50 of calcium mobilization, CHO-Gα16 hNPSR-107I cells [1]: 563 nM

Molecule: SFK(Me2)N-NH2 [5. SerPheDimethylLysAsn-NH2]
- EC50 of calcium mobilization, CHO-Gα16 hNPSR-107I cells [1]: 43.5 nM

Molecule: SFKN-NH2 [4. SerPheLysAsn-NH2]
- EC50 of cAMP accumulation, HEK 293T hNPSR-107I cells [1]: 117 nM
- EC50 of calcium mobilization, CHO-Gα16 hNPSR-107I cells [1]: 3.02 nM
- EC50 of cAMP accumulation, HEK 293T mNPSR cells [14]: 911 nM
- EC50 of calcium mobilization, HEK 293T mNPSR cells [14]: 100 nM

Molecule: SFRNGVGTGMKKTSFQRAKS [Neuropeptide S]
- EC50 of cAMP accumulation, HEK 293T hNPSR-107N cells [13]: 48.9 nM
- EC50 of calcium mobilization, CHO-Gα16 hNPSR-107N cells [13]: 2 nM
- EC50 of cAMP accumulation, HEK 293T hNPSR-107I cells [1]: 4.19 nM
- EC50 of calcium mobilization, CHO-Gα16 hNPSR-107I cells [1]: 0.59 nM
- EC50 of cAMP accumulation, HEK 293T mNPSR cells [14]: 3.67 nM
- EC50 of calcium mobilization, HEK 293T mNPSR cells [14]: 5.55 nM

Molecule: SFRNG-NH2 [2. SerPheArgAsnGly-NH2]
- EC50 of cAMP accumulation, HEK 293T hNPSR-107N cells [13]: > 10000 nM
- EC50 of cAMP accumulation, HEK 293T hNPSR-107I cells [1]: 3060 nM
- EC50 of cAMP accumulation, HEK 293T mNPSR cells [14]: > 10000 nM
- EC50 of calcium mobilization, HEK 293T mNPSR cells [14]: 1010 nM

Molecule: SFRNGV-NH2 [1. SerPheArgAsnGlyVal-NH2]
- EC50 of cAMP accumulation, HEK 293T hNPSR-107N cells [13]: 427 nM
- EC50 of cAMP accumulation, HEK 293T hNPSR-107I cells [1]: 1.95 nM
- EC50 of cAMP accumulation, HEK 293T mNPSR cells [14]: 13.4 nM
- EC50 of calcium mobilization, HEK 293T mNPSR cells [14]: 2.03 nM
